Test results published in ChEMBL document CHEMBL1770142, “Improvement of the synthesis and pharmacokinetic properties of chromenotriazolopyrimidine MDM2-p53 protein-protein inhibitors” (Bioorg Med Chem Lett, 2011).
In brackets after ≈: the same amount, converted by molar mass.

Columns and labels:
[1] = Solubility of the compound in phosphate buffer saline; format: physicochemical
[2] = Mean residence time in rat at 0.5 mg/kg, iv; format: ADME, organism-based; set-up: dose 0.5 mg/kg, route intravenous; settings: in vivo
Method in brief: (§1)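 Rat PK: intravenous 0.5 mg/kg in 100% DMSO; oral 2.0 mg/kg in 0.5% methylcellulose/1% Tween 80/98.5% water. Plasma profiles give MRT, Vdss and CL from the iv arm and F from the oral arm.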

[3] = Volume of distribution at steady state in rat at 0.5 mg/kg, iv; format: ADME, organism-based; set-up: dose 0.5 mg/kg, route intravenous; settings: in vivo, read-out: Vdss; method in brief: as §1
[4] = Oral bioavailability in rat at 2 mg/kg; format: ADME, organism-based; settings: in vivo; method in brief: as §1
[5] = Mean residence time in rat at 2 mg/kg, iv; format: ADME, organism-based; set-up: dose 2 mg/kg, route intravenous; settings: in vivo
Method in brief: (§2)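 Rats dosed intravenously at 2.0 mg/kg in DMSO, or orally at 5.0 mg/kg in 2% HPMC, 1% Tween 80, pH 2.2 with HCl. Plasma levels of parent and of the 4/5 conversion products were followed over time. iv parameters and oral bioavailability were taken from these profiles.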

[6] = Volume of distribution at steady state in rat at 2 mg/kg, iv; format: ADME, organism-based; set-up: dose 2 mg/kg, route intravenous; settings: in vivo, read-out: Vdss; method in brief: as §2
[7] = Oral bioavailability in rat at 5 mg/kg, po; format: ADME, organism-based; settings: in vivo; method in brief: as §2

Structure (SMILES)	solubility [1]	MRT [2]	Vd [3]	bioavailability [4]	MRT [5]	Vd [6]	bioavailability [7]
O=C(O)CN1C2=C([C@H](c3ccc(Br)cc3)n3ncnc31)[C@@H](c1ccc(Br)cc1)Oc1ccccc12	132 µg/mL (≈ 222 µM)	0.46 h	2.6 L/kg	14%	–	–	–
CN1C2=C([C@H](c3ccc(Br)cc3)n3ncnc31)[C@@H](c1ccc(Br)cc1)Oc1ccccc12	< 1 µg/mL	–	–	–	2.4 h	9.9 L/kg	23%
O=C(O)CCCCN1C2=C([C@H](c3ccc(Br)cc3)n3ncnc31)[C@@H](c1ccc(Br)cc1)Oc1ccccc12	6.1 µg/mL (≈ 9.59 µM)	4.1 h	1.7 L/kg	54%	–	–	–
